# System: Severe acute respiratory syndrome coronavirus 2
# Assay: Binding affinity to N-terminal 6-histidine tagged Severe acute respiratory syndrome coronavirus 2 nucleocapsid protein overexpressed in Escherichia coli BL21 (DE3) assessed as response unit by SPR assay
# How it was run: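 Single-concentration binding screen: compounds at 200 μM over a surface carrying >10000 RU NPro. 120 s contact, 180 s dissociation, running buffer with 5% DMSO, solvent correction applied. Running buffer served as negative control.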
row,SMILES,Activity
1,CCN1Cc2cc(OC)c(OC)cc2-c2cccc(NCC(F)(F)F)c21,125 RU
2,CCn1c(=O)c2cc(OC)c(OC)cc2c2cccc(N)c21,23.1 RU
3,CCn1c(=O)c2cc(OC)c(OC)cc2c2cccc(C(=O)O)c21,33.5 RU
4,CCn1c(=O)c2cc(OC)c(OC)cc2c2cccc(NC(=O)CCC(=O)OC)c21,13.1 RU
5,CCc1cccc2c1ncc1ccc(OC)cc12,30.7 RU
6,Cc1cccc2c1N(C)Cc1cc(O)ccc1-2,35 RU
7,CCN1Cc2cc(OC)c(OC)cc2-c2cccc(NC(=O)C(C)C)c21,11.8 RU
8,CCN1Cc2cc(OC)c(OC)cc2-c2cccc(NC(=O)C(F)(F)F)c21,101 RU
9,COc1cc2cnc3c(C)cccc3c2cc1OC,29.4 RU
10,CCN1Cc2cc(OC)c(OC)cc2-c2cccc(N)c21,145 RU
11,CCN1Cc2cc(OC)c(OC)cc2-c2cccc(NC(C)=O)c21,14.3 RU
12,CCc1cccc2c1N(C)Cc1cc(OCc3cc(C)nn3C)c(OCc3cc(C)nn3C)cc1-2,211 RU
13,CCc1cccc2c1N(C(=O)CBr)Cc1ccc(OC)cc1-2,22 RU
14,CCC(=O)Nc1cccc2c1N(CC)Cc1cc(OC)c(OC)cc1-2,10.6 RU
15,CCn1c(=O)c2cc(OC)c(OC)cc2c2cccc(NC(C)=O)c21,17.7 RU
16,COc1ccc2c(c1)CN(C)c1c(C)cccc1-2,34.9 RU
17,COc1cc2c(cc1OC)-c1cccc(C)c1N(C(=O)C(F)(F)F)C2,57.5 RU

# System: not listed separately
# Assay: Binding affinity to N-terminal 6-histidine tagged Severe acute respiratory syndrome coronavirus 2 nucleocapsid protein overexpressed in Escherichia coli BL21 (DE3) assessed as dissociation constant by SPR assay
row,SMILES,Kd
1,CCN1Cc2cc(OC)c(OC)cc2-c2cccc(NCC(F)(F)F)c21,10.4 µM
2,CCc1cccc2c1N(C)Cc1cc(OCc3cc(C)nn3C)c(OCc3cc(C)nn3C)cc1-2,10.8 µM

# From ChEMBL document CHEMBL5131398, “Novel nucleocapsid protein-targeting phenanthridine inhibitors of SARS-CoV-2” (Eur J Med Chem, 2022)
